Source: PMC6139374 (Cell, 2018)
Values joined by “and” are separate entries in the source; they are usually repeats but may differ in a detail not shown here. Equal values may be shown once. Where no end group is shown, it is not given here. Side-chain parts run from the residue outwards. [ ]: non-standard residue; d: D form. Dap = NC[C@H](N)C(=O)O

Key:
[1] = target: FL-Akt1-pThr308/pSer473 (A1) and FL-Akt1-pThr308/2pSer477,Thr479 (A6) (Homo sapiens, UniProt P31749); test: Kinase inhibition assays with Akt inhibitors; format: biochemical; settings: 250 μM ATP, 20 μM GSK3 peptide
Akt1 PH domain [2] = target: T1, Akt1 PH domain (Homo sapiens, UniProt P31749); test: Competition binding assay displacing fluorescein-labeled PIP3; settings: competition with fluorescein-labeled PIP3
Method in brief: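 Competition format: 50 nM fluorescein-labeled soluble PIP3 with 1 μM Akt PH domain and varied unlabeled soluble phosphoinositide competitor (PIP3 di-C6 or PI(3,4)P2 di-C8). Buffer was 50 mM HEPES pH 7.5, 2 mM DTT, 0.05 mg/ml ovalbumin; incubated 30 min at room temperature, then fluorescence anisotropy read. Sigmoidal fit gave IC50, converted to Ki using free labeled ligand, free PH domain and probe Kd.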

[3] = target: non-C-terminally phosphorylated Akt1 (A2) (Homo sapiens, UniProt P31749); test: Kinase assay, effect of phosphoinositides on activity; format: biochemical; settings: 250 μM ATP, 20 μM GSK3 peptide, 10 mM MgCl2
Method in brief: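 Also present: 250 μM ATP with 32P-γ-ATP and 20 μM biotinylated GSK3 peptide. Added either 400 μM DOPC vesicles with 5 mol% PIP3 or 20 μM soluble PI(3,4)P2 (di-C8). Product was captured on 30 kDa filters and counted by scintillation; runs done at least twice.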

GSK3 peptide substrate = test: Radiometric kinase assay, steady-state kinetics of semisynthetic Akt1 forms; format: biochemical; settings: for catalytic efficiency (kcat/Km), fold lower relative to A1: compared with pThr308/pSer473 form A1; for kcat/Km, within fold of that of A2: low kcat/Km, compared with non-C-terminally phosphorylated enzyme A2
[4] = target: FL-Akt1-pThr308/pSer473 (A1) (Homo sapiens, UniProt P31749); test: Fluorescence anisotropy binding of soluble PIP3; settings: fluorescein-labeled soluble PIP3 (di-C6), 50 nM
Method in brief: (§1)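 Varying concentrations of semisynthetic full-length Akt1 were mixed with 50 nM fluorescein-labeled soluble PIP3 (di-C6). Buffer was 50 mM HEPES pH 7.5, 2 mM DTT, 0.05 mg/ml ovalbumin; incubated 30 min at room temperature. Fluorescence anisotropy was recorded at 23°C.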

[5] = target: FL-Akt1-pThr308/non-p C tail (A2) (Homo sapiens, UniProt P31749); test: Fluorescence anisotropy binding of soluble PIP3; settings: stated as nearly identical to the value for A1
Method in brief: as §1

[6] = target: non-phosphorylated FL-Akt1 (A9) (Homo sapiens, UniProt P31749); test: Fluorescence anisotropy binding of soluble PIP3; settings: fluorescein-labeled soluble PIP3, 50 nM
Method in brief: as §1

[7] = target: FL-Akt1-pThr308, pSer477,pThr479 (A6) (Homo sapiens, UniProt P31749); test: Fluorescence anisotropy binding of soluble PIP3
Method in brief: as §1

Akt1 PH domain [8] = target: T1, Akt1 PH domain; test: Fluorescent binding assay of PIP3 with Mg addition; settings: Mg addition up to 10 mM
[9] = target: pSer477,pThr479 Akt1 (A6) (Homo sapiens, UniProt P31749); test: Kinase assay, effect of PIP3 on activity; format: biochemical; settings: addition of excess soluble PIP3
Akt1 = Akt1 (human, UniProt P31749 1-480); test: kinase inhibition assay
[10] = target: non-C-terminally phosphorylated Akt1, C-terminally labeled with fluorescein (human) (UniProt P31749); test: fluorescence polarisation

T1 sequence (P31749 1-121): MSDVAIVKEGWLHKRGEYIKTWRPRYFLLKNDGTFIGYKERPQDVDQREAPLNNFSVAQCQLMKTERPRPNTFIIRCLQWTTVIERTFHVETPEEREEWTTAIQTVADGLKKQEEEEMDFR
FL-Akt1-pThr308/pSer473 (A1) and FL-Akt1-pThr308/2pSer477,Thr479 (A6), sequence (P31749 whole entry, the tested form may be a part): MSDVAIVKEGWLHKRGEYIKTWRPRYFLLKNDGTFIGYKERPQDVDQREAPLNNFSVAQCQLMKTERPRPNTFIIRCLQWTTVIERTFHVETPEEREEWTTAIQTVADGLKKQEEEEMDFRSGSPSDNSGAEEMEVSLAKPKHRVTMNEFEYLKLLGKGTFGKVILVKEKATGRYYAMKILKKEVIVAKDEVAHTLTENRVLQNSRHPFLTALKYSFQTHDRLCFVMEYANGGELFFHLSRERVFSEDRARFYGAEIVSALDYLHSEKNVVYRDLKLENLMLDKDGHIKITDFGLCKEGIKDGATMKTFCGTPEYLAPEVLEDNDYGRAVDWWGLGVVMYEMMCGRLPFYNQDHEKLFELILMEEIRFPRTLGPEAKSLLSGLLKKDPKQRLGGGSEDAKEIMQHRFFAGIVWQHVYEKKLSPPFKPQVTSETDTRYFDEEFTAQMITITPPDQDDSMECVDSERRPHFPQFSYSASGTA
non-C-terminally phosphorylated Akt1 (A2), sequence (P31749 whole entry): as the sequence (P31749 whole entry, the tested form may be a part) above
FL-Akt1-pThr308, pSer477,pThr479 (A6), sequence (P31749 whole entry): as the sequence (P31749 whole entry, the tested form may be a part) above
FL-Akt1-pThr308/non-p C tail (A2), sequence (P31749 whole entry): as the sequence (P31749 whole entry, the tested form may be a part) above
Akt1, sequence (P31749 whole entry): as the sequence (P31749 whole entry, the tested form may be a part) above
FL-Akt1-pThr308/pSer473 (A1), sequence (P31749 whole entry): as the sequence (P31749 whole entry, the tested form may be a part) above
non-phosphorylated FL-Akt1 (A9), sequence (P31749 whole entry): as the sequence (P31749 whole entry, the tested form may be a part) above
pSer477,pThr479 Akt1 (A6), sequence (P31749 whole entry): as the sequence (P31749 whole entry, the tested form may be a part) above

**Q.** `CC(C)NC[C@@H](C(=O)N1CCN(c2ncnc3c2[C@H](C)C[C@H]3O)CC1)c1ccc(Cl)cc1` [GDC0068] was tested. Which “apparent Ki ratio, A6 relative to A1” value ([1]; Ki lower for A1, higher for A6) did it give?
**A.** Its value is 8 fold.

**Q.** `NC1(c2ccc(-c3nc4ccn5c(=O)[nH]nc5c4cc3-c3ccccc3)cc2)CCC1` [MK2206] was tested. Which “sensitivity of A6 relative to A1 to the inhibitor” value [1] did it give?
**A.** Its value is “distinct sensitivities”.

**Q.** `CCCCCCCC(=O)OC[C@H](COP(=O)(O)O[C@H]1[C@H](O)[C@@H](O)[C@H](OP(=O)(O)O)[C@@H](OP(=O)(O)O)[C@H]1O)OC(=O)CCCCCCC` [soluble PI(3,4)P2] was tested. Which “binding to Akt1 PH domain” value (Akt1 PH domain [2]) did it give?
**A.** The value was “high affinity”.

**Q.** What about the “stimulation of enzymatic activity of A2” value [3] of the same molecule?
**A.** Its value is “did not stimulate”.

**Q.** For “A1: semisynthetic full-length Akt1, pThr308/pSer473”, which “catalytic efficiency, fold larger than that of Asp473 form A4” value (GSK3 peptide substrate; A1 vs A4) is on record?
**A.** Its value is > 100 fold and 100 fold.

**Q.** And the “kcat/Km, fold greater than that of A2” value (GSK3 peptide substrate; pThr308 set of full-length Akt1, v/[E] vs [ATP])?
**A.** The value was “about 500 fold”.

**Q.** Which “catalytic efficiency (kcat/Km), fold lower relative to A1” value (GSK3 peptide substrate) does the source give for “A3: full-length Akt1 pSer473 form lacking phosphorylation at Thr308” here?
**A.** The value was 500 fold.

**Q.** Which “kcat/Km, within fold of that of A2” value (GSK3 peptide substrate) does the source give for “A4: full-length Akt1 pThr308, Asp473 form” here?
**A.** The value was at most 3 fold.

**Q.** “A5: full-length Akt1 pThr308, triply phosphorylated C-tail form” was tested. Which “activity, fold more active than A1” value (GSK3 peptide substrate; compared with pSer473 form A1) did it give?
**A.** The value was ~ 2 fold.

**Q.** “A6: full-length Akt1 pThr308 with pSer477/pThr479” was tested. Which “catalytic efficiency (kcat/Km), fold lower relative to A1” value (GSK3 peptide substrate) did it give?
**A.** The value was 8 fold.

**Q.** With “A7: full-length Akt1 pThr308, pSer477 form” as the molecule, how does the “kcat/Km, within fold of that of A2” value (GSK3 peptide substrate) read?
**A.** Its value is at most 3 fold.

**Q.** “A8: full-length Akt1 pThr308, pSer479 form as printed” was tested. Which “kcat/Km, within fold of that of A2” value (GSK3 peptide substrate) did it give?
**A.** The value was at most 3 fold.

**Q.** “A12: R144A point mutation in the context of pSer473 Akt1” was tested. Which “catalytic efficiency (kcat/Km), fold lower relative to A1” value (GSK3 peptide substrate) did it give?
**A.** The value was ~ 50 fold.

**Q.** What does the source list for “phosphatidyl inositol 3,4,5-triphosphate [soluble PIP3]”?
**A.** Kd [4]: ~200 nM; Kd [5]: ~200 nM; Kd [6]: 90 nM; Kd, fold greater than for A1 or A2 ([7]; A6 vs A1 or A2, weakened binding): 4 fold; Kd ([7]; fluorescein-labeled soluble PIP3, 50 nM): 800 nM; increase of Kd on Mg addition (Akt1 PH domain [8]): ~ 3 fold; stimulation of enzymatic activity of A2 [3]: did not stimulate; effect on catalytic activity of A6 [9]: minimally impacted

**Q.** Which Ki (Akt1) does the source give for GRPRTT[Dap]([Ac-ATP‑γS])FAE [GSK3 peptide-ATP conjugate bisubstrate analog] here?
**A.** Its Ki is 3.6 µM.

B1: A16: Δ143-Akt1-pThr308 construct possessing Asp473 (protein, UniProt P31749 1-480, looked up, variant del1-143 S473D)
RAC-alpha …: RVTMNEFEYLKLLGKGTFGKVILVKEKATGRYYAMKILKKEVIVAKDEVAHTLTENRVLQNSRHPFLTALKYSFQTHDRLCFVMEYANGGELFFHLSRERVFSEDRARFYGAEIVSALDYLHSEKNVVYRDLKLENLMLDKDGHIKITDFGLCKEGIKDGATMKTFCGTPEYLAPEVLEDNDYGRAVDWWGLGVVMYEMMCGRLPFYNQDHEKLFELILMEEIRFPRTLGPEAKSLLSGLLKKDPKQRLGGGSEDAKEIMQHRFFAGIVWQHVYEKKLSPPFKPQVTSETDTRYFDEEFTAQMITITPPDQDDSMECVDSERRPHFPQFDYSASGTA
modifications: pThr308
**Q.** Which “kcat/Km, within fold of each other” value (GSK3 peptide substrate; Δ143-Akt1-pThr308 constructs A15-A18) does the source give for B1 here?
**A.** The value was at most 3 fold.

B2: GST-PDK1 (enzyme)
chain: MARTTSQLYDAVPIQSSVVLCSCPSPSMVRTQTESSTPPGIPGGSRQGPAMDGTAAEPRPGAGSLQHAQPPPQPRKKRPEDFKFGKILGEGSFSTVVLARELATSREYAIKILEKRHIIKENKVPYVTRERDVMSRLDHPFFVKLYFTFQDDEKLYFGLSYAKNGELLKYIRKIGSFDETCTRFYTAEIVSALEYLHGKGIIHRDLKPENILLNEDMHIQITDFGTAKVLSPESKQARANSFVGTAQYVSPELLTEKSACKSSDLWALGCIIYQLVAGLPPFRAGNEYLIFQKIIKLEYDFPEKFFPKARDLVEKLLVLDATKRLGCEEMEGYGPLKAHPFFESVTWENLHQQTPPKLTAYLPAMSEDDEDCYGNYDNLLSQFGCMQVSSSSSSHSLSASDTGLPQRSGSNIEQYIHDLDSNSFELDLQFSEDEKRLLLEKQAGGNPWHQFVENNLILKMGPVDKRKGLFARRRQLLLTEGPHLYYVDPVNKVLKGEIPWSQELRPEAKNFKTFFVHTPNRTYYLMDPSGNAHKWCRKIQEVWRQRYQSHPDAAVQ
**Q.** B2 was tested. Which Kd [10] did it give?
**A.** The Kd was 200 nM.
